Substitutions are numbered along the chain they refer to. “And” between values parts separate entries of the source, which are not always exact repeats. Equal values may be shown once.
Legend:
[1] = target: T1, PMAT I89M mutant (Homo sapiens, UniProt Q7RTT9, I89M); assay: Inhibition of [3H]MPP+ uptake in I89M-transfected MDCK cells; type: cell-based
T1 sequence (Q7RTT9 1-530 I89M): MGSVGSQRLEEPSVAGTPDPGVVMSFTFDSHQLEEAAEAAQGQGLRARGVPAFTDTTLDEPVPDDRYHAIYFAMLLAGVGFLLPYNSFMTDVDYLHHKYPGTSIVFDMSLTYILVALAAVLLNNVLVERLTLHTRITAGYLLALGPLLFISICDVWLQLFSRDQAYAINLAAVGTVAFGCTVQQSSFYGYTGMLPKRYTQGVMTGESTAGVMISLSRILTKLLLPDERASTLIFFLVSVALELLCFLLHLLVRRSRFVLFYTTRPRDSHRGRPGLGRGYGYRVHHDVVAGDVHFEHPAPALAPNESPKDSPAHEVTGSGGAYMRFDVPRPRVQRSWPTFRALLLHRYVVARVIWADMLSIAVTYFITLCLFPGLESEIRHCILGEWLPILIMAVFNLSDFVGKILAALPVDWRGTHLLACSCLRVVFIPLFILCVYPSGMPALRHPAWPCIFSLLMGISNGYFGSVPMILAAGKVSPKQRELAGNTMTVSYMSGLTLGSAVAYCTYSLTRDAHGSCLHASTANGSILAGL
Method in brief: (§1)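 Stably transfected MDCK cells (YFP-tagged WT or I89M human PMAT) at confluence were exposed 1 min at 37°C in KRH buffer (pH 7.4) to [3H]MPP+ (1 μM) with or without test compound at various concentrations. Cells were washed in ice-cold KRH, counted by scintillation, and normalized to protein. IC50 came from fitting total uptake to a Hill-type equation with residual baseline. Wells in triplicate; three independent experiments on different passages; mean ± S.D.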

[2] = target: T2, WT PMAT (Homo sapiens, UniProt Q7RTT9); assay: Inhibition of [3H]MPP+ uptake in WT PMAT-transfected MDCK cells; type: cell-based
T2 sequence (Q7RTT9 1-530): T1 sequence (Q7RTT9 1-530 I89M) with M89I
Method in brief: as §1

[3] = target: T1, PMAT I89M mutant; assay: Concentration-dependent [3H]MPP+ uptake; type: cell-based; details: MPP+ as substrate
Method in brief: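 MDCK cells stably expressing YFP-tagged WT or I89M human PMAT (G418-selected, FACS-sorted) were grown 2–3 days to ~90–100% confluence. Cells were preincubated 15 min in KRH buffer (pH 7.4) at 37°C, then given various [3H]MPP+ concentrations for 1 min at 37°C. Uptake was read by scintillation and normalized to protein. Vector-cell uptake was subtracted, and Km and Vmax came from Michaelis-Menten nonlinear least-squares fits. Wells in triplicate; n=3 passages.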

[4] = target: ENT1; details: mammalian ENT1 proteins; cited from earlier work
[5] = system: ENT2; details: ENT2 transporters; cited from earlier work

COc1cc(C(=O)OCCCN2CCCN(CCCOC(=O)c3cc(OC)c(OC)c(OC)c3)CC2)cc(OC)c1OC [Dilazep, dilazep]
IC50 [1]: 6.6 ± 0.5 µM | Increase in transporter sensitivity to inhibition, I89M vs WT PMAT ([1]; inhibition of MPP+ uptake): 2.5 fold and ~ 2.5 fold | IC50 [2]: 16.6 ± 2.1 µM

OCCN(CCO)c1nc(N2CCCCC2)c2nc(N(CCO)CCO)nc(N3CCCCC3)c2n1 [Dipyridamole, dipyridamole]
IC50 [1]: 4.6 ± 1.8 µM | Change in inhibition, I89M vs WT PMAT (in words) ([1]; inhibition of MPP+ uptake): no significant changes

C[n+]1ccc(-c2ccccc2)cc1 [MPP^+, 1-methyl-4-phenylpyridinium]
Decrease in maximal transport velocity (Vmax), I89M vs WT PMAT [3]: 2.7 fold and ~ 2.7 fold | Decrease in transport efficiency (Vmax/Km), I89M vs WT PMAT [3]: 3.7 fold

O=[N+]([O-])c1ccc(CSc2ncnc3c2ncn3[C@@H]2O[C@H](CO)[C@@H](O)[C@H]2O)cc1 [NBMPR, nitrobenzylmercaptopurine riboside]
Kd [4]: 0.001 to 0.01 µM | Change in inhibition, I89M vs WT PMAT (in words) ([1]; inhibition of MPP+ uptake): no significant changes | Concentration at which the transporter becomes sensitive [5]: > 10 µM
